In article PMC6314479 (Nature chemical biology, 2017):

Legend:
USP10 [1] = target: USP10 (Homo sapiens, UniProt Q14694); assay: MALDI-TOF DUB assay with diubiquitin as substrate, dose response; type: biochemical; conditions: read-out: USP10 IC50
Procedure, shortened: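 Human USP10 was freshly diluted in 40mM Tris–HCl pH 7.6, 5mM DTT, 0.005% BSA and pre-incubated with test compound for 30 min at room temperature. Di-ubiquitin topoisomers (K63, K48, K11, M1) at 1.5 μM were added, incubated 30 min at room temperature, then stopped with TFA at 2% (v/v) final. Cleavage was read by MALDI-TOF.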

wt FLT3 = assay: FLT3 protein levels in Ba/F3-wtFLT3 cells; type: cell-based, murine
FLT3-ITD = assay: FLT3 degradation in FLT3-ITD positive AML lines; type: cell-based, human; conditions: MOLM13-luc+ and MOLM14, 20 μM
Beclin-1 = Beclin-1 and FLT3 protein levels; type: cell-based
[2] = test system: FLT3-ITD positive primary AML patient cells and primagraft cells; assay: Ex vivo treatment of AML patient samples and primagrafts; type: cell-based, human; conditions: 21 hours, 20 μM
[3] = test system: FLT3-ITD+, D835Y+ AML primagraft; assay: AML primagraft study in NSG mice; type: in vivo
Procedure, shortened: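 Primagraft mice got the test compound at 15 mg/kg IP once daily (n=3) or vehicle (n=3). Dosing began once disease was detectable by flow cytometry and ran for 21 days. Body weight was followed to judge tolerability.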

[4] = test system: Ba/F3-FLT3-ITD-luc+ cells; assay: Non-invasive in vivo bioluminescence model of leukemia
[5] = test system: Ba/F3-FLT3-ITD and Ba/F3-FLT3-D835Y cells; assay: Proliferation of mutant FLT3-positive Ba/F3 cells; type: cell-based, murine
USP10 [6] = assay: Competitive activity-based protein profiling with HA-Ub-VS in cells; type: cell-based; conditions: lysates from live treated cells (Ba/F3-FLT3-ITD, MOLM14)
[7] = 50 mg/kg twice daily IP, 4 days, pilot study

Chain of USP10 (Homo sapiens, UniProt Q14694) (Q14694 whole entry): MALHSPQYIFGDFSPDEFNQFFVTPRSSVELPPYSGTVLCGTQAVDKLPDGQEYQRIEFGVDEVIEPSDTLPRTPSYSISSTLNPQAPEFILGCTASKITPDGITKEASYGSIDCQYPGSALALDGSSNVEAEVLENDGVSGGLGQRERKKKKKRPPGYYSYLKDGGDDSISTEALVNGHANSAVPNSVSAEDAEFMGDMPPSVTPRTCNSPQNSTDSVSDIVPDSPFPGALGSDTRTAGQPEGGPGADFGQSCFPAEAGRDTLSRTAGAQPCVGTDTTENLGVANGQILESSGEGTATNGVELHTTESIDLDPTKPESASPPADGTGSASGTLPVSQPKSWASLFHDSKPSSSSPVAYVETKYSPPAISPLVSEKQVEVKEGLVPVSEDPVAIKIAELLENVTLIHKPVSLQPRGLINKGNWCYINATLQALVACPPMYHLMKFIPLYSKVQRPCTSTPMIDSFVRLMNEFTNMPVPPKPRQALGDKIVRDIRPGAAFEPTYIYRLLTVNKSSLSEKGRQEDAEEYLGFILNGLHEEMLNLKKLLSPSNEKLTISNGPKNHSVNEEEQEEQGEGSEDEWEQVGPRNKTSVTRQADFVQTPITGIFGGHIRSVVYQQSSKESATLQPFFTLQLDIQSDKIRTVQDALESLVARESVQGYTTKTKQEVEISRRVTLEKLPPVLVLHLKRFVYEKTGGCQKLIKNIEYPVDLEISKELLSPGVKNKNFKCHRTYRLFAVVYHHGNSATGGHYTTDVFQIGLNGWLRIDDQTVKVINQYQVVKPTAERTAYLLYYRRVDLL

CC(=O)c1cc([N+](=O)[O-])c(Sc2ccc(F)cc2F)s1 [P22077]
IC50 (USP10 [1]): 6 µM | FLT3 protein levels (wt FLT3): unchanged | FLT3 degradation (FLT3-ITD): strongly induced FLT3 degradation | protein levels of Beclin-1 (Beclin-1; 10 μM, MOLM14 cells): strongly decreased | FLT3 levels via immunoblotting [2]: strong reduction in FLT3 | FLT3 signal in mouse bone marrow lysates (immunoblot) ([3]; 15 mg/kg IP 1X daily, 21 days): undetectable | tolerability ([3]; 15mg/kg, 21 day treatment): generally well tolerated | average weight loss ([3]; 15mg/kg, 21 days, same for vehicle-treated): 2 to 3 g | leukemia burden compared to vehicle (in vivo bioluminescence) ([4]; 50 mg/kg IP twice daily or oral gavage once daily, 4–6 days of treatment): statistically significant decrease | lower percentage of FLT3 expression in bone marrow vs vehicle (flow cytometry) [4, 7]: approximately 2 fold | reduction in luciferase-positive signal in bone marrow vs vehicle [4, 7]: approximately 2 fold | difference in weight vs vehicle-treated mice ([4]; treated for up to 11 days): no significant difference

HBX19818
IC50 (USP10 [1]): 14 µM | EC50 for inhibition of proliferation [5]: single digit micromolar range | FLT3 protein levels (wt FLT3): unchanged | FLT3 degradation (FLT3-ITD): strongly induced FLT3 degradation | protein levels of Beclin-1 and FLT3 (Beclin-1; 20 μM, Ba/F3-FLT3-ITD and MOLM14 cells): strongly decreased | inhibitor concentration blocking USP10 labeling by HA-Ub-VS (USP10 [6]): low micromolar range | FLT3 levels via immunoblotting [2]: strong reduction in FLT3
